Assay results from PMC7063993 (ACS chemical neuroscience, 2019).

Tests used:
MN9D cells [1] = experiment: Intracellular ROS levels by DCFH-DA in MN9D cells; type: cell-based, mouse
HepG2 cells [2] = experiment: Intracellular ROS levels by DCFH-DA in HepG2 cells; type: cell-based, Human; conditions: 1 h
In short: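 Cells in 12-well plates loaded with 10 μM DCFH-DA in KRB-HEPES for 1 h, then washed with ice-cold buffer. Exposed to test compound in the same buffer for 1 h at 37 °C. Harvested and lysed in 0.1 M Tris (pH 7.5) with 1% Triton X-100, then cleared by centrifugation. DCF fluorescence read at Ex/Em 488/524 nm and normalized to protein content.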

[3] = test system: MN9D cell mitochondrial membrane potential; experiment: Mitochondrial membrane potential; type: cell-based, mouse; conditions: 500 μM, 1 h of incubation, TMRM
In short: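 MN9D cells on glass-bottomed plates loaded with 50 nM TMRM in KRB-HEPES for 45 min in the dark. Fluorescence (Ex/Em 543/573 nm) recorded from 15–20 ROIs every 5 s for 3 min as baseline. Test compound then added and recording continued every 15 s for 1 h. Background subtracted and ROI averages taken as membrane potential.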

[4] = Relative lipophilicity estimated by reverse phase HPLC retention times; type: physicochemical
MN9D cells [5] = experiment: Cellular uptake into MN9D cells; type: cell-based, mouse; conditions: for Concentration dependence of MN9D cell uptake: up to 100 μM (0-100 μM for 45 min for [3], [4], [5])
In short: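 MN9D cells seeded at 0.25 x 10⁶ cells/well and grown 2–3 days to 70–80% confluency. Test compound in warm KRB-HEPES (pH 7.4) at 37 °C: 50 μM for 0–60 min (time course) or varying concentrations for 45 min. Cells washed in ice-cold buffer and pellets extracted with 0.1 M HClO₄. C18 reversed-phase HPLC-UV quantified against standard curves. Normalized to Bradford protein, time-zero readings subtracted.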

[6] = Uptake into isolated intact MN9D cell mitochondria; parameters: species or system mouse; conditions: 50 μM, 45 min
[7] = test system: rat brain mitochondrial complex I; experiment: Mitochondrial complex I; type: biochemical
[8] = test system: dopaminergic SH-SH5Y cells; experiment: MTT cell viability assay, SH-SY5Y cell toxicity; type: cell-based; conditions: read-out: IC50 (SH-SH5Y cell toxicity)
In short: (§1)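 Cells grown in 96-well plates to ~70–80% confluence. Medium replaced with DMEM containing test compound at varying concentrations, 18 h (12 h in one series) at 37 °C. MTT added for 2 h at 37 °C. Formazan dissolved in 50% DMF/20% SDS for 12 h at 37 °C and read as A570 minus A650. Viability expressed as % of untreated controls.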

HepG2 cells [9] = experiment: MTT cell viability assay, HepG2 cell toxicity; type: cell-based, Human; conditions: same conditions/concentrations as MN9D experiments
In short: as §1

MN9D cells [10] = experiment: Chromatin condensation test for apoptosis; type: cell-based, mouse; conditions: 200 μM [1], 12 h, 300 nM DAPI
In short: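 MN9D cells on glass-bottomed plates exposed to test compound for 12 h. Nuclear DAPI fluorescence (Ex/Em 358/461 nm) from chromatin condensation observed by fluorescence microscopy. Controls handled the same way without toxin.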

dopaminergic MN9D cells = experiment: MTT cell viability assay, MN9D cell toxicity; type: cell-based, mouse; conditions: Asc pre-treatment 30 min, 8 μM [3] or 40 μM [1], 18 h
In short: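 MN9D cells in 96-well plates pretreated with ascorbate (0–500 μM) for 30 min at 37 °C. Then exposed to a fixed concentration of test compound with the same ascorbate level for 18 h at 37 °C. Read by MTT (A570 − A650) as % of controls. Parallel toxin-free wells at each ascorbate level subtracted to correct for MTT reduction by ascorbate.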

## 4-(4′-methoxyphenyl-1-[2-(4-fluorophenyl)-propyl]pyridinium bromide [[5]]
MN9D cells [1]; MN9D cells, up to 100 μM, 1 h, DCFH-DA
  Effect on intracellular ROS levels in MN9D cells: did not significantly increase
HepG2 cells [2]
  Effect on intracellular ROS levels in HepG2 cells: did not increase
[3]
  Depolarization of MN9D cell mitochondrial membrane potential: very weakly
[4]
  RT (relative lipophilicity, reverse phase HPLC retention time): 6.97 min
MN9D cells [5]
  Concentration dependence of MN9D cell uptake: concentration dependent and non-saturable
[6]
  Uptake into isolated intact MN9D mitochondria: accumulate efficiently in intact mitochondria with comparable efficiency

## C=C(C)[C@H]1Cc2c(ccc3c2O[C@@H]2COc4cc(OC)c(OC)cc4[C@@H]2C3=O)O1 [rotenone]
[7]; 10 μM, positive control, compared to control
  Inhibition of ubiquinone dependent NADH oxidation activity of complex I: more than 85%

## CC(=C[n+]1ccc(-c2ccccc2)cc1)c1ccccc1 [[1], N-(2-phenyl-1-propene)-4-phenyl-pyridinium]
[8]
  IC50: ~50 µM
HepG2 cells [9]
  Toxicity to HepG2 cells: not significantly toxic
[4]
  RT (relative lipophilicity, reverse phase HPLC retention time): 6.33 min
MN9D cells [5]; 50 μM, up to 1 h, 37°C
  Time course of MN9D cell uptake: linear
MN9D cells [5]
  Concentration dependence of MN9D cell uptake: non-saturable
MN9D cells [10]
  Chromatin condensation (nuclear DAPI fluorescence) in MN9D cell death: associated with chromatin condensation

## C[n+]1ccc(-c2ccccc2)cc1 [MPP^+, 1-methyl-4-phenylpyridinium]
[7]; 100 μM, rat brain mitochondrial membranes
  Relative percent inhibition of complex I: 12.5%

## 4-(4′-methoxyphenyl-1-[2-(4-chlorophenyl)-propyl] pyridinium bromide [[3]]
MN9D cells [1]; MN9D cells, 100 μM, 1 h, DCFH-DA
  Increase of intracellular ROS level from the baseline levels: 2.5–3.0 fold
HepG2 cells [2]
  Effect on intracellular ROS levels in HepG2 cells: did not increase
[3]
  Depolarization of MN9D cell mitochondrial membrane potential: drastically
[4]
  RT (relative lipophilicity, reverse phase HPLC retention time): 8.39 min
MN9D cells [5]
  Concentration dependence of MN9D cell uptake: concentration dependent and non-saturable
[6]
  Uptake into isolated intact MN9D mitochondria: accumulate efficiently in intact mitochondria with comparable efficiency

## O=C1O[C@H]([C@@H](O)CO)C(O)=C1O [Asc, ascorbate, reference compound]
Dopaminergic MN9D cells
  Effect on [1] and [3]-mediated MN9D cell death: protects
MN9D cells [1]; Asc 0-2 mM pre-incubation 1 h, then 200 μM [1] for 5 h
  Effect on [1]-mediated ROS production in MN9D cells: effectively reduces
